{"source": "ChEMBL document CHEMBL1157145", "about": "“Cytotoxic activity of proflavine diureas: synthesis, antitumor, evaluation and DNA binding properties of 1',1''-(acridin-3,6-diyl)-3',3''-dialkyldiureas” (Bioorg Med Chem, 2008)", "key": {"HCT-116 [1]": {"test_system": "HCT-116", "assay": "Cell cycle arrest in human HCT116 cells assessed as accumulation at G2/M phase at 77 uM after 48 hrs", "format": "functional", "in_short": "(§1)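 Cells seeded at 8 · 10^5 per 60 mm dish, allowed to settle 24 h (37 °C, 5% CO2), then exposed to the drug for 24 or 48 h. Adherent plus floating cells (5 · 10^5) were fixed in cold 70% ethanol at −20 °C overnight, treated with RNase A (100 µg/mL) and stained with propidium iodide (20 µg/mL) in Vindelov's solution for 30 min at RT. Flow cytometry used 488 nm excitation, FL-2 at 585 ± 21 nm, and histograms were modelled for G0/G1, S and G2/M fractions.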"}, "HCT-116 [2]": {"test_system": "HCT-116", "assay": "Induction of DNA fragmentation in human HCT116 cells after 48 hrs", "format": "functional, cell-based", "in_short": "(§2)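 HCT-116 cells were treated for 24 or 48 h. Adherent and floating cells (5 × 10^5) were pooled, fixed in cold 70% ethanol and held overnight at −20 °C. Samples were treated with RNase A (100 µg/mL) and stained with propidium iodide (20 µg/mL) in Vindelov's solution for 30 min at RT. Flow cytometry used 488 nm excitation with emission at 585 nm. Subdiploid (subG0/G1) particles were scored on a logarithmic scale, with debris gated out on FSC × SSC.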"}, "DNA [3]": {"test_system": "DNA", "assay": "Binding affinity to calf thymus DNA at 4 uM by fluorescence spectrophotometric titration", "format": "nucleic-acid assay", "conditions": "Bos taurus", "in_short": "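ctDNA sonicated in TE buffer, concentration taken from A260 and given in base pairs. Compound (4 µM) in 0.01 M Tris, pH 7.4, 25 °C titrated with ctDNA (0–55 µM bp) until spectra stopped changing. Excitation 424 nm, slit widths 10 nm; binding constant derived from the change in emission.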"}, "DNA [4]": {"test_system": "DNA", "assay": "Binding affinity to calf thymus DNA at 50 uM by circular dichroism spectrophotometric titration", "format": "nucleic-acid assay", "conditions": "Bos taurus"}, "HeLa [5]": {"test_system": "HeLa", "assay": "Cytotoxicity against human HeLa cells after 48 hrs by MTT assay", "format": "functional, cell-based"}, "HeLa [6]": {"test_system": "HeLa", "assay": "Cytotoxicity against human HeLa cells after 72 hrs by MTT assay", "format": "functional, cell-based"}, "HCT-116 [7]": {"test_system": "HCT-116", "assay": "Cytotoxicity against human HCT116 cells after 48 hrs by MTT assay", "format": "functional, cell-based", "conditions": "HCT-116, 48 h"}, "HCT-116 [8]": {"test_system": "HCT-116", "assay": "Cytotoxicity against human HCT116 cells after 72 hrs by MTT assay", "format": "functional, cell-based", "conditions": "Homo sapiens, HCT-116, 72 h"}, "HeLa [9]": {"test_system": "HeLa", "assay": "Antiproliferative activity against human HeLa cells assessed as increase of floating cells in total cell population at 5.50 uM after 24 hrs", "format": "functional", "in_short": "(§3)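 Cells seeded (8 · 10^5 per 60 mm dish), allowed to settle 24 h at 37 °C, 5% CO2, then treated with a single concentration for 24 or 48 h. Adherent and floating cells counted by Coulter counter. Total cell number given as % of untreated control; floating cells as % of total cell number.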"}, "HeLa [10]": {"test_system": "HeLa", "assay": "Antiproliferative activity against human HeLa cells assessed as decrease in total cell population at 5.50 uM after 24 hrs", "format": "functional", "set-up": "scale not given: the % may be the effect or the level left", "in_short": "as §3"}, "HeLa [11]": {"test_system": "HeLa", "assay": "Antiproliferative activity against human HeLa cells assessed as increase of floating cells in total cell population at 5.50 uM after 48 hrs", "format": "functional", "in_short": "as §3"}, "HeLa [12]": {"test_system": "HeLa", "assay": "Antiproliferative activity against human HeLa cells assessed as decrease in total cell population at 5.50 uM after 48 hrs", "format": "functional", "set-up": "scale not given: the % may be the effect or the level left", "in_short": "as §3"}, "HCT-116 [13]": {"test_system": "HCT-116", "assay": "Antiproliferative activity against human HCT116 cells assessed as increase of floating cells in total cell population at 77 uM after 24 hrs", "format": "functional", "in_short": "as §3"}, "HCT-116 [14]": {"test_system": "HCT-116", "assay": "Antiproliferative activity against human HCT116 cells assessed as decrease in total cell population at 77 uM after 24 hrs", "format": "functional", "set-up": "scale not given: the % may be the effect or the level left", "in_short": "as §3"}, "HCT-116 [15]": {"test_system": "HCT-116", "assay": "Antiproliferative activity against human HCT116 cells assessed as increase of floating cells in total cell population at 77 uM after 48 hrs", "format": "functional", "in_short": "as §3"}, "HCT-116 [16]": {"test_system": "HCT-116", "assay": "Antiproliferative activity against human HCT116 cells assessed as decrease in total cell population at 77 uM after 48 hrs", "format": "functional", "set-up": "scale not given: the % may be the effect or the level left", "in_short": "as §3"}, "HeLa [17]": {"test_system": "HeLa", "assay": "Induction of apoptosis in human HeLa cells at 5.50 uM after 48 hrs", "format": "functional", "in_short": "(§4)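 After 24 or 48 h of drug exposure, all cells were collected, combining trypsinised adherent cells with floating cells from the medium. Cells (1 × 10^6) were fixed in cold 70% ethanol overnight at −20 °C and stained with DAPI (10 µg/mL) for 30 min in the dark at RT. Under fluorescence microscopy, 300 cells per sample were scored, with condensed or fragmented nuclei counted as apoptotic.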"}, "HCT-116 [18]": {"test_system": "HCT-116", "assay": "Induction of apoptosis in human HCT116 cells at 77 uM after 24 hrs", "format": "functional", "in_short": "as §4"}, "HCT-116 [19]": {"test_system": "HCT-116", "assay": "Induction of apoptosis in human HCT116 cells at 77 uM after 48 hrs", "format": "functional", "in_short": "as §4"}, "HCT-116 [20]": {"test_system": "HCT-116", "assay": "Induction of DNA fragmentation in human HCT116 cells after 24 hrs", "format": "functional, cell-based", "in_short": "as §2"}, "HeLa [21]": {"test_system": "HeLa", "assay": "Cell cycle arrest in human HeLa cells assessed as accumulation at G0/G1 phase at 5.50 uM after 24 hrs", "format": "functional", "in_short": "as §1"}, "HeLa [22]": {"test_system": "HeLa", "assay": "Cell cycle arrest in human HeLa cells assessed as accumulation at G0/G1 phase at 5.50 uM after 48 hrs", "format": "functional", "in_short": "as §1"}, "HCT-116 [23]": {"test_system": "HCT-116", "assay": "Cell cycle arrest in human HCT116 cells assessed as accumulation at G0/G1 phase at 77 uM after 24 hrs", "format": "functional", "in_short": "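Adherent plus floating cells (5 · 10^5) collected 24 or 48 h after treatment, fixed in cold 70% ethanol at −20 °C overnight, washed in PBS. RNase A (100 µg/mL) and propidium iodide (20 µg/mL) in Vindelov's solution, 30 min at RT. Flow cytometry with 488 nm excitation, emission 585 ± 21 nm; % cells per cycle phase from DNA content histograms.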"}, "HCT-116 [24]": {"test_system": "HCT-116", "assay": "Cell cycle arrest in human HCT116 cells assessed as accumulation at G0/G1 phase at 77 uM after 48 hrs", "format": "functional", "in_short": "as §1"}, "HeLa [25]": {"test_system": "HeLa", "assay": "Cell cycle arrest in human HeLa cells assessed as accumulation at S phase at 5.50 uM after 24 hrs", "format": "functional", "in_short": "as §1"}, "HeLa [26]": {"test_system": "HeLa", "assay": "Cell cycle arrest in human HeLa cells assessed as accumulation at S phase at 5.50 uM after 48 hrs", "format": "functional", "in_short": "as §1"}, "HCT-116 [27]": {"test_system": "HCT-116", "assay": "Cell cycle arrest in human HCT116 cells assessed as accumulation at S phase at 77 uM after 24 hrs", "format": "functional", "in_short": "as §1"}, "HCT-116 [28]": {"test_system": "HCT-116", "assay": "Cell cycle arrest in human HCT116 cells assessed as accumulation at S phase at 77 uM after 48 hrs", "format": "functional", "in_short": "as §1"}, "HeLa [29]": {"test_system": "HeLa", "assay": "Cell cycle arrest in human HeLa cells assessed as accumulation at G2/M phase at 5.50 uM after 24 hrs", "format": "functional", "in_short": "as §1"}, "HeLa [30]": {"test_system": "HeLa", "assay": "Cell cycle arrest in human HeLa cells assessed as accumulation at G2/M phase at 5.50 uM after 48 hrs", "format": "functional", "in_short": "as §1"}, "HCT-116 [31]": {"test_system": "HCT-116", "assay": "Cell cycle arrest in human HCT116 cells assessed as accumulation at G2/M phase at 77 uM after 24 hrs", "format": "functional", "in_short": "as §1"}}, "note": "Activity calls are given as the source filed them. No cut-off for these calls is given here.", "data": [{"smiles": "CCCCNC(=O)Nc1ccc2cc3ccc(NC(=O)NCCCC)cc3nc2c1.Cl", "values": [{"measurement": "Activity", "setting": "HCT-116 [1]", "value": 28.85, "unit": "%"}, {"measurement": "Activity", "setting": "HCT-116 [2]", "value": "Active"}, {"measurement": "K", "setting": "DNA [3]", "value": 2.4, "unit": "×10⁵ /M"}, {"measurement": "Activity", "setting": "DNA [4]", "value": "Active"}, {"measurement": "IC50", "setting": "HeLa [5]", "value": 5.41, "unit": "µM"}, {"measurement": "IC50", "setting": "HeLa [6]", "value": 11.5, "unit": "µM"}, {"measurement": "IC50", "setting": "HCT-116 [7]", "value": 77, "unit": "µM"}, {"measurement": "IC50", "setting": "HCT-116 [8]", "value": 43.9, "unit": "µM"}, {"measurement": "Activity", "setting": "HeLa [9]", "value": 4.03, "unit": "%"}, {"measurement": "Activity", "setting": "HeLa [10]", "value": 92.75, "unit": "%"}, {"measurement": "Activity", "setting": "HeLa [11]", "value": 3.93, "unit": "%"}, {"measurement": "Activity", "setting": "HeLa [12]", "value": 96.5, "unit": "%"}, {"measurement": "Activity", "setting": "HCT-116 [13]", "value": 51.08, "unit": "%"}, {"measurement": "Activity", "setting": "HCT-116 [14]", "value": 47.4, "unit": "%"}, {"measurement": "Activity", "setting": "HCT-116 [15]", "value": 33.41, "unit": "%"}, {"measurement": "Activity", "setting": "HCT-116 [16]", "value": 27.58, "unit": "%"}, {"measurement": "Activity", "setting": "HeLa [17]", "value": 0.44, "unit": "%"}, {"measurement": "Activity", "setting": "HCT-116 [18]", "value": 9.67, "unit": "%"}, {"measurement": "Activity", "setting": "HCT-116 [19]", "value": 3.89, "unit": "%"}, {"measurement": "Activity", "setting": "HCT-116 [20]", "value": "Active"}, {"measurement": "Activity", "setting": "HeLa [21]", "value": 61.17, "unit": "%"}, {"measurement": "Activity", "setting": "HeLa [22]", "value": 74.91, "unit": "%"}, {"measurement": "Activity", "setting": "HCT-116 [23]", "value": 39.97, "unit": "%"}, {"measurement": "Activity", "setting": "HCT-116 [24]", "value": 43.91, "unit": "%"}, {"measurement": "Activity", "setting": "HeLa [25]", "value": 24.95, "unit": "%"}, {"measurement": "Activity", "setting": "HeLa [26]", "value": 15.5, "unit": "%"}, {"measurement": "Activity", "setting": "HCT-116 [27]", "value": 22.52, "unit": "%"}, {"measurement": "Activity", "setting": "HCT-116 [28]", "value": 27.24, "unit": "%"}, {"measurement": "Activity", "setting": "HeLa [29]", "value": 13.88, "unit": "%"}, {"measurement": "Activity", "setting": "HeLa [30]", "value": 9.6, "unit": "%"}, {"measurement": "Activity", "setting": "HCT-116 [31]", "value": 37.51, "unit": "%"}]}]}
